ChEMBL document CHEMBL3272168, “Benzodipyran derivatives with antiallergic activity” (1976)

tested on: Rattus norvegicus; assay: Antiallergic activity in iv dosed sensitized Sprague-Dawley rat assessed as inhibition of passive cutaneous anaphylaxis; type: functional; conditions: read-out: ID50 (the source's name)
How it was run: (§1)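 Female Sprague-Dawley rats (80–100 g, groups of five) got 0.1 ml intradermal flank injections of rat anti-N. braziliensis reaginic serum, diluted 1 in 8 to 1 in 32. After 24 h they were challenged iv with worm antigen (25 mg/kg protein) plus Evans blue (25 mg/kg). Compound in saline was given iv with the challenge. Rats were killed at 30 min and dye spots graded 0–4. % inhibition = 100 − 100 × treated/control mean score. ID50 was interpolated from a log-dose plot.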

**Q.** With `COc1cc2oc(C(=O)[O-])cc(=O)c2c2oc(C(=O)[O-])cc(=O)c12.[Na+].[Na+]` as the molecule, how does the ED50 read?
**A.** Its ED50 is 0.73 mg/kg.

**Q.** `O=C([O-])c1cc(=O)c2c(cc(O)c3c(=O)cc(C(=O)[O-])oc32)o1.[Na+].[Na+]` was tested. Which ED50 did it give?
**A.** Its ED50 is 5 mg/kg.

**Q.** For `CCc1cc2c(=O)cc(C(=O)[O-])oc2c2c(=O)cc(C(=O)[O-])oc12.[Na+].[Na+]`, which ED50 is on record?
**A.** Its ED50 is 10 mg/kg.

**Q.** How did the ED50 turn out when `CCOc1cc2oc(C(=O)[O-])cc(=O)c2c2oc(C(=O)[O-])cc(=O)c12.[Na+].[Na+]` was run?
**A.** Its ED50 is 0.38 mg/kg.

**Q.** With `O=C([O-])c1cc(=O)c2c(ccc3c(=O)cc(C(=O)[O-])oc32)o1.[Na+].[Na+]` as the molecule, how does the ED50 read?
**A.** The ED50 was 7.6 mg/kg.

**Q.** `O=C([O-])c1cc(=O)c2c(o1)c(Cl)cc1c(=O)cc(C(=O)[O-])oc12.[Na+].[Na+]` was tested. Which ED50 did it give?
**A.** The ED50 was greater than 10 mg/kg.

**Q.** Which ED50 does the source give for `C=CCOc1cc2oc(C(=O)[O-])cc(=O)c2c2oc(C(=O)[O-])cc(=O)c12.[Na+].[Na+]` here?
**A.** The ED50 was 0.62 mg/kg.

**Q.** `C=CCc1c(OC)c2c(=O)cc(C(=O)[O-])oc2c2c(=O)cc(C(=O)[O-])oc12.[Na+].[Na+]` was tested. Which ED50 did it give?
**A.** Its ED50 is 0.22 mg/kg.

**Q.** How did the ED50 turn out when `CCCc1c(OC)c2c(=O)cc(C(=O)[O-])oc2c2c(=O)cc(C(=O)[O-])oc12.[Na+].[Na+]` was run?
**A.** The ED50 was 0.18 mg/kg.

**Q.** `CCc1c2oc(C(=O)[O-])cc(=O)c2c(C)c2c(=O)cc(C(=O)[O-])oc12.[Na+].[Na+]` was tested. Which ED50 did it give?
**A.** Its ED50 is 0.03 mg/kg.

**Q.** For `Cc1c2oc(C(=O)[O-])cc(=O)c2cc2c(=O)cc(C(=O)[O-])oc12.[Na+].[Na+]`, which ED50 is on record?
**A.** Its ED50 is 0.25 mg/kg.

**Q.** `CCc1c2oc(C(=O)[O-])cc(=O)c2cc2c(=O)cc(C(=O)[O-])oc12.[Na+].[Na+]` was tested. Which ED50 did it give?
**A.** Its ED50 is 0.1 mg/kg.

**Q.** Which ED50 does the source give for `CCCc1c2oc(C(=O)[O-])cc(=O)c2cc2c(=O)cc(C(=O)[O-])oc12.[Na+].[Na+]` here?
**A.** Its ED50 is 0.05 mg/kg.

**Q.** `CCCCc1c2oc(C(=O)[O-])cc(=O)c2cc2c(=O)cc(C(=O)[O-])oc12.[Na+].[Na+]` was tested. Which ED50 did it give?
**A.** Its ED50 is 0.05 mg/kg.

**Q.** For `O=C([O-])c1cc(=O)c2cc3c(=O)cc(C(=O)[O-])oc3c([N+](=O)[O-])c2o1.[Na+].[Na+]`, which ED50 is on record?
**A.** Its ED50 is 1.6 mg/kg.

**Q.** For `O=C([O-])c1cc(=O)c2cc3c(=O)cc(C(=O)[O-])oc3cc2o1.[Na+].[Na+]`, which ED50 is on record?
**A.** Its ED50 is 0.18 mg/kg.

**Q.** Which ED50 does the source give for `CCOCc1c2oc(C(=O)[O-])cc(=O)c2cc2c(=O)cc(C(=O)[O-])oc12.[Na+].[Na+]` here?
**A.** Its ED50 is 0.33 mg/kg.

**Q.** Which ED50 does the source give for `COc1c2c(=O)cc(C(=O)[O-])oc2cc2oc(C(=O)[O-])cc(=O)c12.[Na+].[Na+]` here?
**A.** Its ED50 is 0.32 mg/kg.

**Q.** With `CCCc1c2oc(C(=O)[O-])cc(=O)c2c(OC)c2c(=O)cc(C(=O)[O-])oc12.[Na+].[Na+]` as the molecule, how does the ED50 read?
**A.** The ED50 was 0.1 mg/kg.

**Q.** With `O=C([O-])c1cc(=O)c2cc3oc(C(=O)[O-])cc(=O)c3cc2o1.[Na+].[Na+]` as the molecule, how does the ED50 read?
**A.** The ED50 was 0.68 mg/kg.

**Q.** How did the ED50 turn out when `O=C([O-])c1cc(=O)c2c(o1)c1c(c3c(=O)cc(C(=O)[O-])oc32)OCC1.[Na+].[Na+]` was run?
**A.** The ED50 was 0.35 mg/kg.

**Q.** With `Cc1cc(=O)oc2c1c1oc(C(=O)[O-])cc(=O)c1c1oc(C(=O)[O-])cc(=O)c21.[Na+].[Na+]` as the molecule, how does the ED50 read?
**A.** The ED50 was 4.24 mg/kg.

**Q.** With `O=C([O-])c1cc(=O)c2c(OCC(O)COc3cccc4oc(C(=O)[O-])cc(=O)c34)cccc2o1.[Na+].[Na+]` [CROMOLYN SODIUM] as the molecule, how does the ED50 read?
**A.** The ED50 was 1.2 mg/kg.

tested on: Rattus norvegicus; assay: Antiallergic activity in sensitized Sprague-Dawley rat assessed as inhibition of passive cutaneous anaphylaxis at 1 mg/kg, iv; type: functional; conditions: not given; how it was run: as §1

**Q.** For `CCCc1c2oc(C(=O)[O-])cc(=O)c2c(OC)c2c(=O)cc(C(=O)[O-])oc12.[Na+].[Na+]`, which inhibition in vivo at 1 mg/kg is on record?
**A.** Its inhibition in vivo at 1 mg/kg is 100%.
